Among the data in ChEMBL document CHEMBL1123591, “Synthetic analogues of tetrahydrobiopterin with cofactor activity for aromatic amino acid hydroxylases” (1987) are Relative velocity and Km values, retold here.

In experiment [1] the target is T1, Tyrosine 3-monooxygenase (Bos taurus) (UniProt P17289).
T1 sequence (whole entry): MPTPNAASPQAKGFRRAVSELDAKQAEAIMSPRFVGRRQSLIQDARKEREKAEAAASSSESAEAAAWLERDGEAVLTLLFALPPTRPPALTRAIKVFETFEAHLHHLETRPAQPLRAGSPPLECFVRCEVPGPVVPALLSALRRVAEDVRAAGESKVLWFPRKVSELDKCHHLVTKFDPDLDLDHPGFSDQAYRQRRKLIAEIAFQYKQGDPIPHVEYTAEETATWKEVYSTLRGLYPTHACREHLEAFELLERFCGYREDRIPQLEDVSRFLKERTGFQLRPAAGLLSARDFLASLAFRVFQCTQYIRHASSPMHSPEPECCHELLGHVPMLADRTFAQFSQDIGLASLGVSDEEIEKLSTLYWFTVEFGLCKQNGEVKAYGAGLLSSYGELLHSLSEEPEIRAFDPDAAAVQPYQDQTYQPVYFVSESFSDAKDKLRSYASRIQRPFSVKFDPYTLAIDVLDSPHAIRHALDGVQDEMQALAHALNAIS
Put plainly: Cofactor activity in bovine adrenal medulla tyrosine hydroxylase assay as relative velocity. A digest of the protocol:
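Tyrosine hydroxylase was purified from bovine adrenal medulla by partial trypsin digestion, giving a model of the high-affinity form, then ammonium sulfate fractionation. Activity was measured as release of ³H₂O from L-(3,5-³H)tyrosine, with velocities expressed relative to tetrahydrobiopterin.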

The target in experiment [2] is T2, Tryptophan 5-hydroxylase 1 (Rattus norvegicus) (UniProt P09810).
T2 sequence (whole entry): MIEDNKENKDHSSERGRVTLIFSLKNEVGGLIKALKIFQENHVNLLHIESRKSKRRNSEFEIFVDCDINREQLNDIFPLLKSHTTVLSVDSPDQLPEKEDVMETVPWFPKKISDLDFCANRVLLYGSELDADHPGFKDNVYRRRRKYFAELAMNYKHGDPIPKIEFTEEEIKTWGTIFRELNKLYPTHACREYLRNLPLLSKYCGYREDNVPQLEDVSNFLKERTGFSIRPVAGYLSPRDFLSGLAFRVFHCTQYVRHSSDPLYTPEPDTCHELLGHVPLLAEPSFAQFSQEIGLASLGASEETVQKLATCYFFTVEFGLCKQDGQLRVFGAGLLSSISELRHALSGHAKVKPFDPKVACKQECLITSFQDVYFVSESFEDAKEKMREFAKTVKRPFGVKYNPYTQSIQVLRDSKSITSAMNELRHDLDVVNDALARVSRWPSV
Nature of the experiment: Tested in isolated enzyme assay for its cofactor activity against tryptophan hydroxylase (isolated from rat brain stem) expressed as relative velocity. A digest of the protocol: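 The tryptophan hydroxylase source was a desalted 40000g supernatant of rat brain stem, with velocities expressed relative to tetrahydrobiopterin.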

Experiment [3] deals with dihydropteridine reductase. Put plainly: Tested in isolated enzyme assay for its cofactor activity against dihydropteridine reductase expressed as Michaelis-Menten constant.
Experiment [4] deals with T3, Phenylalanine-4-hydroxylase (Rattus norvegicus) (UniProt P04176).
T3 sequence (whole entry): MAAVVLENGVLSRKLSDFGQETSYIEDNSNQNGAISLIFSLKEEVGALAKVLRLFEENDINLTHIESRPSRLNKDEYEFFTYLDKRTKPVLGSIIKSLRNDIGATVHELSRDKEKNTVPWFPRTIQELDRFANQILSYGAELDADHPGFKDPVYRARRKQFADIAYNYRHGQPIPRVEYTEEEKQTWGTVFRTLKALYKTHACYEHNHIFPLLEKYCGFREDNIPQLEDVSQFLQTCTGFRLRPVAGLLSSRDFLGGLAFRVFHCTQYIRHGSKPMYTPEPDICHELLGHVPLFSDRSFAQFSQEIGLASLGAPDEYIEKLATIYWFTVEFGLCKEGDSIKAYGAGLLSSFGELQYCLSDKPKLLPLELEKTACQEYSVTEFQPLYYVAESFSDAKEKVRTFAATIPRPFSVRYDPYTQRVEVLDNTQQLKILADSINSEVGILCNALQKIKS
Put plainly: Tested in isolated enzyme assay for its cofactor activity against phenylalanine hydroxylase (isolated from rat liver) expressed as relative velocity. A digest of the protocol:
(§1)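 Phenylalanine hydroxylase was isolated from rat liver and purified on phenyl-Sepharose. Tyrosine formed was quantified by liquid chromatography with fluorescence detection, and velocities were expressed relative to tetrahydrobiopterin.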

The target of experiment [5] is T3, Phenylalanine-4-hydroxylase (Rattus norvegicus). Nature of the experiment: Tested in isolated enzyme assay for its cofactor activity against phenylalanine hydroxylase (iisolated from rat liver) expressed as relative velocity. The essentials:
as §1

Experiment [6] deals with dihydropteridine reductase. Put plainly: Tested in isolated enzyme assay for its cofactor activity against dihydropteridine reductase expressed as Michaelis-Menten constant (calculated in the presence of platinum catalyst).

Consider `CCCOCC1CNc2nc(N)nc(O)c2N1` (configuration not stated), for which the Relative velocity amounted to 92% in experiment [1], 54% in experiment [2] and 32% in experiment [4]. Moreover, in experiment [3], the Michaelis-Menten constant (Km) came to 2 µM.

For the compound `COCC1CNc2nc(N)nc(O)c2N1` (configuration not stated), the values for the Relative velocity in experiment [1], in experiment [2] and in experiment [5] were 126%, 65% and 138%, respectively. For the same compound, in experiment [3], the Km was 9 µM.

With `CC(C)COCC1CNc2nc(N)nc(O)c2N1` (configuration not stated), the Relative velocity in experiment [1] worked out at 110%.

Take `CCCCCCCCOCC1CNc2nc(N)nc(O)c2N1` (configuration not stated): the Relative velocity in experiment [1] was 48%; in experiment [2], 32%; in experiment [4], 3%.

Regarding `CC1(C)CNc2nc(N)nc(O)c2N1`, in experiment [6], the Km was 260 µM. Besides, the Relative velocity amounted to 119% in experiment [1], 40% in experiment [2] and 39% in experiment [4].

For `CC(C)(C)OCC1CNc2nc(N)nc(O)c2N1` (configuration not stated), the results for the Relative velocity in experiment [1] and in experiment [4] were 130% and 4%, respectively. In experiment [3], the Km was determined as 5 µM.

With `CCOCC1CNc2nc(N)nc(O)c2N1` (configuration not stated), the Relative velocity is 154% in experiment [1], 85% in experiment [2] and 155% in experiment [5]. Further, the Km in experiment [3] turned out to be 6 µM.

Consider `CCCCOCC1CNc2nc(N)nc(O)c2N1` (configuration not stated), for which the values for the Relative velocity in experiment [1], in experiment [2] and in experiment [4] were 135%, 52% and 22%, respectively. Further, in experiment [3], the Km worked out at 3 µM.

`CCCCCOCC1CNc2nc(N)nc(O)c2N1` (configuration not stated) gave a Relative velocity in experiment [1] of 85%.

On to `CC(O)C(O)C1CNc2nc(N)nc(O)c2N1` (configuration not stated), for which the Relative velocity in experiment [1], in experiment [2] and in experiment [5] was 100% each time. Besides, the Km in experiment [3] came out at 2 µM.

As for `CC1CNc2nc(N)[nH]c(=O)c2N1` (configuration not stated), the Relative velocity in experiment [1] is 154%; in experiment [2], 154%; in experiment [5] it was 238%. Moreover, the Km in experiment [3] worked out at 13 µM.

For `COCCOCC1CNc2nc(N)nc(O)c2N1` (configuration not stated), the results for the Relative velocity in experiment [1] and in experiment [4] were 131% and 36%, respectively.

As for `CC(C)OCC1CNc2nc(N)nc(O)c2N1` (configuration not stated), the Relative velocity is 137% in experiment [1], 44% in experiment [2] and 15% in experiment [4]. For the same compound, in experiment [3], the Michaelis-Menten constant (Km) stood at 4 µM.
